{
  "source": "ChEMBL document CHEMBL1153223",
  "about": "“One pot synthesis and SAR of some novel 3-substituted 5,6-diphenyl-1,2,4-triazines as antifungal agents” (2010)",
  "key": {"Aspergillus niger [1]": {"system": "Aspergillus niger", "assay": "Antifungal activity against Aspergillus niger NCIM 1196 by standard agar plate method", "assay_type": "functional", "how_it_was_run": "(§1)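 Read-out was the minimum inhibitory concentration (MIC) on agar plates, with miconazole and fluconazole run as reference antifungal standards.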"}, "Fusarium oxysporum [2]": {"system": "Fusarium oxysporum", "assay": "Antifungal activity against Fusarium oxysporum NCIM 1332 by standard agar plate method", "assay_type": "functional", "how_it_was_run": "as §1"}, "Candida albicans": {"system": "Candida albicans", "assay": "Antifungal activity against Candida albicans NCIM 347 by standard agar plate method", "assay_type": "functional", "how_it_was_run": "as §1"}, "Cryptococcus neoformans [3]": {"system": "Cryptococcus neoformans", "assay": "Antifungal activity against Cryptococcus neoformans NCIM 576 by standard agar plate method", "assay_type": "functional", "how_it_was_run": "as §1"}, "Aspergillus flavus [4]": {"system": "Aspergillus flavus", "assay": "Antifungal activity against Aspergillus flavus NCIM 539 by standard agar plate method", "assay_type": "functional", "how_it_was_run": "as §1"}, "Aspergillus niger [5]": {"system": "Aspergillus niger", "assay": "Antifungal activity against Aspergillus niger NCIM 1196 up to 200 ug/mL by standard agar plate method", "assay_type": "functional, organism-based", "how_it_was_run": "as §1"}, "Fusarium oxysporum [6]": {"system": "Fusarium oxysporum", "assay": "Antifungal activity against Fusarium oxysporum NCIM 1332 up to 200 ug/mL by standard agar plate method", "assay_type": "functional, organism-based", "how_it_was_run": "as §1"}, "Cryptococcus neoformans [7]": {"system": "Cryptococcus neoformans", "assay": "Antifungal activity against Cryptococcus neoformans NCIM 576 up to 200 ug/mL by standard agar plate method", "assay_type": "functional, organism-based", "how_it_was_run": "as §1"}, "Aspergillus flavus [8]": {"system": "Aspergillus flavus", "assay": "Antifungal activity against Aspergillus flavus NCIM 539 up to 200 ug/mL by standard agar plate method", "assay_type": "functional, organism-based", "how_it_was_run": "as §1"}},
  "note": "The source made the active and inactive calls. The calls are words filed in the database; no cut-off is given here.",
  "data": [
    {"molecule": "CN1CCC(n2cc(-c3nnc(-c4ccccc4)c(-c4ccccc4)n3)nn2)CC1", "values": [
      {"measurement": "MIC", "setting": "Aspergillus niger [1]", "result": 12.5, "unit": "µg/mL"},
      {"measurement": "MIC", "setting": "Fusarium oxysporum [2]", "result": 30, "unit": "µg/mL"},
      {"measurement": "MIC", "setting": "Candida albicans", "result": 25, "unit": "µg/mL"},
      {"measurement": "MIC", "setting": "Cryptococcus neoformans [3]", "result": 25, "unit": "µg/mL"},
      {"measurement": "MIC", "setting": "Aspergillus flavus [4]", "result": 17.5, "unit": "µg/mL"}
    ]},
    {"molecule": "CC(C)(C)OC(=O)N1CCC(n2cc(-c3nnc(-c4ccccc4)c(-c4ccccc4)n3)nn2)CC1", "values": [
      {"measurement": "MIC", "setting": "Candida albicans", "result": 70, "unit": "µg/mL"},
      {"measurement": "MIC", "setting": "Aspergillus niger [5]", "result": "inactive"},
      {"measurement": "MIC", "setting": "Cryptococcus neoformans [3]", "result": 100, "unit": "µg/mL"},
      {"measurement": "MIC", "setting": "Fusarium oxysporum [6]", "result": "inactive"},
      {"measurement": "MIC", "setting": "Aspergillus flavus [4]", "result": 55, "unit": "µg/mL"}
    ]},
    {"molecule": "O=C(c1ccccc1)N1CCC(n2cc(-c3nnc(-c4ccccc4)c(-c4ccccc4)n3)nn2)CC1", "values": [
      {"measurement": "MIC", "setting": "Aspergillus niger [1]", "result": 15, "unit": "µg/mL"},
      {"measurement": "MIC", "setting": "Fusarium oxysporum [2]", "result": 30, "unit": "µg/mL"},
      {"measurement": "MIC", "setting": "Candida albicans", "result": 30, "unit": "µg/mL"},
      {"measurement": "MIC", "setting": "Cryptococcus neoformans [3]", "result": 55, "unit": "µg/mL"},
      {"measurement": "MIC", "setting": "Aspergillus flavus [4]", "result": 17.5, "unit": "µg/mL"}
    ]},
    {"molecule": "CCC(=O)N1CCC(n2cc(-c3nnc(-c4ccccc4)c(-c4ccccc4)n3)nn2)CC1", "values": [
      {"measurement": "MIC", "setting": "Aspergillus niger [1]", "result": 20, "unit": "µg/mL"},
      {"measurement": "MIC", "setting": "Fusarium oxysporum [2]", "result": 50, "unit": "µg/mL"},
      {"measurement": "MIC", "setting": "Candida albicans", "result": 50, "unit": "µg/mL"},
      {"measurement": "MIC", "setting": "Cryptococcus neoformans [7]", "result": "inactive"},
      {"measurement": "MIC", "setting": "Aspergillus flavus [4]", "result": 20, "unit": "µg/mL"}
    ]},
    {"molecule": "CCN1CCC(n2cc(-c3nnc(-c4ccccc4)c(-c4ccccc4)n3)nn2)CC1", "values": [
      {"measurement": "MIC", "setting": "Aspergillus niger [1]", "result": 12.5, "unit": "µg/mL"},
      {"measurement": "MIC", "setting": "Fusarium oxysporum [2]", "result": 25, "unit": "µg/mL"},
      {"measurement": "MIC", "setting": "Candida albicans", "result": 25, "unit": "µg/mL"},
      {"measurement": "MIC", "setting": "Cryptococcus neoformans [3]", "result": 35, "unit": "µg/mL"},
      {"measurement": "MIC", "setting": "Aspergillus flavus [4]", "result": 12.5, "unit": "µg/mL"}
    ]},
    {"molecule": "O=C(c1ccc(Cl)cc1)N1CCC(n2cc(-c3nnc(-c4ccccc4)c(-c4ccccc4)n3)nn2)CC1", "values": [
      {"measurement": "MIC", "setting": "Aspergillus niger [1]", "result": 12.5, "unit": "µg/mL"},
      {"measurement": "MIC", "setting": "Fusarium oxysporum [2]", "result": 25, "unit": "µg/mL"},
      {"measurement": "MIC", "setting": "Candida albicans", "result": 25, "unit": "µg/mL"},
      {"measurement": "MIC", "setting": "Cryptococcus neoformans [3]", "result": 30, "unit": "µg/mL"},
      {"measurement": "MIC", "setting": "Aspergillus flavus [4]", "result": 15, "unit": "µg/mL"}
    ]},
    {"molecule": "OC(Cn1cncn1)(Cn1cncn1)c1ccc(F)cc1F", "note": "[FLUCONAZOLE]", "values": [
      {"measurement": "MIC", "setting": "Aspergillus niger [1]", "result": 10, "unit": "µg/mL"},
      {"measurement": "MIC", "setting": "Fusarium oxysporum [2]", "result": 5, "unit": "µg/mL"},
      {"measurement": "MIC", "setting": "Candida albicans", "result": 5, "unit": "µg/mL"},
      {"measurement": "MIC", "setting": "Cryptococcus neoformans [3]", "result": 5, "unit": "µg/mL"},
      {"measurement": "MIC", "setting": "Aspergillus flavus [4]", "result": 5, "unit": "µg/mL"}
    ]},
    {"molecule": "c1ccc(CN2CCC(n3cc(-c4nnc(-c5ccccc5)c(-c5ccccc5)n4)nn3)CC2)cc1", "values": [
      {"measurement": "MIC", "setting": "Aspergillus niger [1]", "result": 95, "unit": "µg/mL"},
      {"measurement": "MIC", "setting": "Fusarium oxysporum [2]", "result": 60, "unit": "µg/mL"},
      {"measurement": "MIC", "setting": "Candida albicans", "result": 40, "unit": "µg/mL"},
      {"measurement": "MIC", "setting": "Cryptococcus neoformans [7]", "result": "inactive"},
      {"measurement": "MIC", "setting": "Aspergillus flavus [8]", "result": "inactive"}
    ]},
    {"molecule": "c1ccc(-c2nnc(-c3cn(C4CCNCC4)nn3)nc2-c2ccccc2)cc1", "values": [
      {"measurement": "MIC", "setting": "Aspergillus niger [1]", "result": 42.5, "unit": "µg/mL"},
      {"measurement": "MIC", "setting": "Fusarium oxysporum [2]", "result": 40, "unit": "µg/mL"},
      {"measurement": "MIC", "setting": "Candida albicans", "result": 30, "unit": "µg/mL"},
      {"measurement": "MIC", "setting": "Cryptococcus neoformans [3]", "result": 45, "unit": "µg/mL"},
      {"measurement": "MIC", "setting": "Aspergillus flavus [4]", "result": 37.5, "unit": "µg/mL"}
    ]},
    {"molecule": "CS(=O)(=O)N1CCC(n2cc(-c3nnc(-c4ccccc4)c(-c4ccccc4)n3)nn2)CC1", "values": [
      {"measurement": "MIC", "setting": "Fusarium oxysporum [2]", "result": 60, "unit": "µg/mL"},
      {"measurement": "MIC", "setting": "Candida albicans", "result": 50, "unit": "µg/mL"},
      {"measurement": "MIC", "setting": "Aspergillus niger [5]", "result": "inactive"},
      {"measurement": "MIC", "setting": "Cryptococcus neoformans [7]", "result": "inactive"},
      {"measurement": "MIC", "setting": "Aspergillus flavus [4]", "result": 30, "unit": "µg/mL"}
    ]},
    {"molecule": "Cc1ccc(S(=O)(=O)N2CCC(n3cc(-c4nnc(-c5ccccc5)c(-c5ccccc5)n4)nn3)CC2)cc1", "values": [
      {"measurement": "MIC", "setting": "Aspergillus niger [1]", "result": 47.5, "unit": "µg/mL"},
      {"measurement": "MIC", "setting": "Fusarium oxysporum [2]", "result": 100, "unit": "µg/mL"},
      {"measurement": "MIC", "setting": "Candida albicans", "result": 90, "unit": "µg/mL"},
      {"measurement": "MIC", "setting": "Cryptococcus neoformans [3]", "result": 150, "unit": "µg/mL"},
      {"measurement": "MIC", "setting": "Aspergillus flavus [4]", "result": 35, "unit": "µg/mL"}
    ]},
    {"molecule": "CCCC(=O)N1CCC(n2cc(-c3nnc(-c4ccccc4)c(-c4ccccc4)n3)nn2)CC1", "values": [
      {"measurement": "MIC", "setting": "Aspergillus niger [1]", "result": 40, "unit": "µg/mL"},
      {"measurement": "MIC", "setting": "Fusarium oxysporum [2]", "result": 65, "unit": "µg/mL"},
      {"measurement": "MIC", "setting": "Candida albicans", "result": 62.5, "unit": "µg/mL"},
      {"measurement": "MIC", "setting": "Cryptococcus neoformans [3]", "result": 75, "unit": "µg/mL"},
      {"measurement": "MIC", "setting": "Aspergillus flavus [4]", "result": 35, "unit": "µg/mL"}
    ]},
    {"molecule": "Clc1ccc(COC(Cn2ccnc2)c2ccc(Cl)cc2Cl)c(Cl)c1", "note": "(stereo not given) [MICONAZOLE]", "values": [
      {"measurement": "MIC", "setting": "Aspergillus niger [1]", "result": 12.5, "unit": "µg/mL"},
      {"measurement": "MIC", "setting": "Fusarium oxysporum [2]", "result": 25, "unit": "µg/mL"},
      {"measurement": "MIC", "setting": "Candida albicans", "result": 25, "unit": "µg/mL"},
      {"measurement": "MIC", "setting": "Cryptococcus neoformans [3]", "result": 25, "unit": "µg/mL"},
      {"measurement": "MIC", "setting": "Aspergillus flavus [4]", "result": 12.5, "unit": "µg/mL"}
    ]},
    {"molecule": "CC(=O)N1CCC(n2cc(-c3nnc(-c4ccccc4)c(-c4ccccc4)n3)nn2)CC1", "values": [
      {"measurement": "MIC", "setting": "Aspergillus niger [1]", "result": 20, "unit": "µg/mL"},
      {"measurement": "MIC", "setting": "Fusarium oxysporum [2]", "result": 40, "unit": "µg/mL"},
      {"measurement": "MIC", "setting": "Candida albicans", "result": 35, "unit": "µg/mL"},
      {"measurement": "MIC", "setting": "Cryptococcus neoformans [7]", "result": "inactive"},
      {"measurement": "MIC", "setting": "Aspergillus flavus [4]", "result": 20, "unit": "µg/mL"}
    ]}
  ]
}
